Experimental findings from ChEMBL document CHEMBL2429814 (J Med Chem, 2013) are described below.

The target of data set [1] is T1, Metabotropic glutamate receptor 5 (Rattus norvegicus, UniProt P31424). As to the kind of experiment: Positive allosteric modulation of rat mGluR5 stably expressed in HEK293 cells assessed as Ca2+ flux by FLIPR assay. The class given is functional, cell-based. (In general: A change in cytosolic calcium serves as a functional read-out for many receptors and channels.)

Data set [2] has as its target T2, Metabotropic glutamate receptor 5 (Homo sapiens, UniProt P41594). As to the kind of experiment: Positive allosteric modulation of human mGluR5 stably expressed in HEK293 cells assessed as Ca2+ flux by FLIPR assay.
The target of data set [3] is T2, Metabotropic glutamate receptor 5. Kind of data set: Positive allosteric modulation of mGluR5 (unknown origin).
A short description of data set [4]: Protein binding in (unknown origin) plasma. The class given is ADME, cell-free. Conditions: read-out: PPB (converted); call rule not given here.
The target in data set [5] is T1, Metabotropic glutamate receptor 5. Kind of data set: Positive allosteric modulation of rat mGluR5 stably expressed in CHO cells assessed as calcium mobilization. The format is functional, cell-based.
A short description of data set [6]: Ratio of drug level in brain to plasma in (unknown origin). The following applies: brain and plasma; read-out: BPR. The class given is ADME, cell-free.
Data set [7] addresses Metabotropic glutamate receptor 5 (Rattus norvegicus) (UniProt P31424). As to the kind of experiment: Potentiation of rat mGluR5 receptor stably expressed in HEK293 cells assessed as fold shift in glutamate concentration response curve at 10 uM relative to control. The class given is cell-based. An outline of the steps: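 HEK293 cells stably expressing rat mGlu5 were loaded with Fluo-4AM. Compound at 10 µM, or vehicle, was added, and a glutamate concentration-response curve followed 140 s later. The fold leftward shift of the glutamate curve was read from calcium fluorescence. Values are means of three independent experiments in triplicate.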

Data set [8] concerns the target T1, Metabotropic glutamate receptor 5. As to the kind of experiment: Positive allosteric modulation of rat mGluR5 stably expressed in HEK293 cells assessed as increase in intracellular calcium level by Fluo-4AM dye-based fluorescence assay. The format is functional, cell-based. An outline of the steps: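 HEK293 cells stably expressing rat mGlu5 (low receptor density line), 15,000 cells/well, grown overnight at 37°C/5% CO2. Loaded with Fluo-4AM for 50 min at 37°C in HBSS with 20 mM HEPES, 2.5 mM probenecid, pH 7.4. Triple add: compound, then EC20 glutamate 140 s later, then EC80 glutamate 60 s later. Calcium fluorescence read over time. Values are means of ≥3 independent experiments run in duplicate or triplicate.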

Data set [9] addresses Metabotropic glutamate receptor 5 (Rattus norvegicus) (UniProt P31424). Kind of data set: Positive allosteric modulation of rat mGluR5 stably expressed in HEK293 cells assessed as increase in intracellular calcium level by Fluo-4AM dye-based fluorescence assay relative to glutamate. The format is functional, cell-based.
Data set [10] is described as follows: Agonist activity at rat mGluR5 W784A mutant stably expressed in HEK293 cells assessed as increase in intracellular calcium level at 1 to 100 uM by Fluo-4AM dye-based fluorescence assay. Conditions: hek293, 100 µM. The class given is cell-based.
Data set [11] is described as follows: Agonist activity at rat mGluR5 T780A mutant stably expressed in HEK293 cells assessed as increase in intracellular calcium level at 1 to 100 uM by Fluo-4AM dye-based fluorescence assay. The class given is cell-based. Conditions: hek293, 100 µM.

Molecules are shown by their SMILES.

T1 sequence (P31424 whole entry): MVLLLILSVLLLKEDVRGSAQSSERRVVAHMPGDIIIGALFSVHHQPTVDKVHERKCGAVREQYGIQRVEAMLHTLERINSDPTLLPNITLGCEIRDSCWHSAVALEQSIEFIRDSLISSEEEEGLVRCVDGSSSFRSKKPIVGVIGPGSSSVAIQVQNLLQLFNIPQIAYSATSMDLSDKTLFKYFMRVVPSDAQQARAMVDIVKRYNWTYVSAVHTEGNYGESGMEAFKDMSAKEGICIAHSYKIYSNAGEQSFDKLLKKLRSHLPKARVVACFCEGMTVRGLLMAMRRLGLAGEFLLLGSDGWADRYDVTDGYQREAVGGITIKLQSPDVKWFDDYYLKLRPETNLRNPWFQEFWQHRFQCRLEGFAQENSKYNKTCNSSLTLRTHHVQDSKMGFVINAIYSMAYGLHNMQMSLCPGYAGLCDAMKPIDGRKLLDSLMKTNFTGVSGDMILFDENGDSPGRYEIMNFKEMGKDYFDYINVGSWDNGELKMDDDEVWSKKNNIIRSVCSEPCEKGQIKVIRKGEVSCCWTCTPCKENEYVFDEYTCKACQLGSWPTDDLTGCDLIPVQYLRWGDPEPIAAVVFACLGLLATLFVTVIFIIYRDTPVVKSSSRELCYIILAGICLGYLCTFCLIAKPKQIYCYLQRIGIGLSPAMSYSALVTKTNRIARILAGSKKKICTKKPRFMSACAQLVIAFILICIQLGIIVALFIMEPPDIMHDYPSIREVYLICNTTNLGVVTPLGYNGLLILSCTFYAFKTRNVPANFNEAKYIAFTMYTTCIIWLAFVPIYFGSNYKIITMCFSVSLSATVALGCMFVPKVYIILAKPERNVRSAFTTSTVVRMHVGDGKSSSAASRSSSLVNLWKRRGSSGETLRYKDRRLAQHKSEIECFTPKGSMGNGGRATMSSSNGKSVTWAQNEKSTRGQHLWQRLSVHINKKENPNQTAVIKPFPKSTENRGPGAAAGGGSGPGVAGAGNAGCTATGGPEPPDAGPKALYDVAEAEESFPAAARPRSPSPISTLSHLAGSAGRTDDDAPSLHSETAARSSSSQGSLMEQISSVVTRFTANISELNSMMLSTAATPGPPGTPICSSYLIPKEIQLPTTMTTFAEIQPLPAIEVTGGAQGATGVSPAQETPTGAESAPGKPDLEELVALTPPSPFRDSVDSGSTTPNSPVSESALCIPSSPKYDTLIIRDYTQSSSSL
Chain of Metabotropic glutamate receptor 5 (Rattus norvegicus) (P31424 21-1203 limits assumed): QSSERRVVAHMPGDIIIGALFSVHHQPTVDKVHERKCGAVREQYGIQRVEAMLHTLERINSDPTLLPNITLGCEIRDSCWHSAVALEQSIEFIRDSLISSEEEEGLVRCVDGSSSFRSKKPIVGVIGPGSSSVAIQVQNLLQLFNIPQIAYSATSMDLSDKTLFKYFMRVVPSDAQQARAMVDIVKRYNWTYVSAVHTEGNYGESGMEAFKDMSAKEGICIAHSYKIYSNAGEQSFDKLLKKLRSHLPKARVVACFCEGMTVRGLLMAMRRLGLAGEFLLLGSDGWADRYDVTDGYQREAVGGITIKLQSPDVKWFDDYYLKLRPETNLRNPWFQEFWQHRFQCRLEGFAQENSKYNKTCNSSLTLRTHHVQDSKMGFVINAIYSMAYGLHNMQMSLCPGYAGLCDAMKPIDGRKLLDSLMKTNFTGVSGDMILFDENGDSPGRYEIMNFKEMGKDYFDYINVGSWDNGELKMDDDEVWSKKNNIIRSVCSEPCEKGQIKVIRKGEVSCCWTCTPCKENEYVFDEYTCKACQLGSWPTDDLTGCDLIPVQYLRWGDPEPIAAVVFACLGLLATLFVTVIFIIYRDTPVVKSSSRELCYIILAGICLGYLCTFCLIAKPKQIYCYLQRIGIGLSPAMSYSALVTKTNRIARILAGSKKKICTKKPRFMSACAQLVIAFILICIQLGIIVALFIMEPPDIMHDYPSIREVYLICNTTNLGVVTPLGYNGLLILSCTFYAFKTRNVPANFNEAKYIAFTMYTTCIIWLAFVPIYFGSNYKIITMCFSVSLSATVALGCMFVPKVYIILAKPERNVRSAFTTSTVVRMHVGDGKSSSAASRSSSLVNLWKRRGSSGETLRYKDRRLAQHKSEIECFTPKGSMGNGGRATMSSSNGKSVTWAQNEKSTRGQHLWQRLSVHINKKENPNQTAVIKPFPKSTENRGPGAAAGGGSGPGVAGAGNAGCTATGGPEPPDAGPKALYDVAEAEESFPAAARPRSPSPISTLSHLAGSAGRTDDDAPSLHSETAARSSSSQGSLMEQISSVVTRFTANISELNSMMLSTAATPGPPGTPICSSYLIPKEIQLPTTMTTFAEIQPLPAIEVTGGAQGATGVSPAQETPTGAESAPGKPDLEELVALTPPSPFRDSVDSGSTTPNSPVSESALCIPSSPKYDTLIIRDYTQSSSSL
T2 sequence (P41594 whole entry): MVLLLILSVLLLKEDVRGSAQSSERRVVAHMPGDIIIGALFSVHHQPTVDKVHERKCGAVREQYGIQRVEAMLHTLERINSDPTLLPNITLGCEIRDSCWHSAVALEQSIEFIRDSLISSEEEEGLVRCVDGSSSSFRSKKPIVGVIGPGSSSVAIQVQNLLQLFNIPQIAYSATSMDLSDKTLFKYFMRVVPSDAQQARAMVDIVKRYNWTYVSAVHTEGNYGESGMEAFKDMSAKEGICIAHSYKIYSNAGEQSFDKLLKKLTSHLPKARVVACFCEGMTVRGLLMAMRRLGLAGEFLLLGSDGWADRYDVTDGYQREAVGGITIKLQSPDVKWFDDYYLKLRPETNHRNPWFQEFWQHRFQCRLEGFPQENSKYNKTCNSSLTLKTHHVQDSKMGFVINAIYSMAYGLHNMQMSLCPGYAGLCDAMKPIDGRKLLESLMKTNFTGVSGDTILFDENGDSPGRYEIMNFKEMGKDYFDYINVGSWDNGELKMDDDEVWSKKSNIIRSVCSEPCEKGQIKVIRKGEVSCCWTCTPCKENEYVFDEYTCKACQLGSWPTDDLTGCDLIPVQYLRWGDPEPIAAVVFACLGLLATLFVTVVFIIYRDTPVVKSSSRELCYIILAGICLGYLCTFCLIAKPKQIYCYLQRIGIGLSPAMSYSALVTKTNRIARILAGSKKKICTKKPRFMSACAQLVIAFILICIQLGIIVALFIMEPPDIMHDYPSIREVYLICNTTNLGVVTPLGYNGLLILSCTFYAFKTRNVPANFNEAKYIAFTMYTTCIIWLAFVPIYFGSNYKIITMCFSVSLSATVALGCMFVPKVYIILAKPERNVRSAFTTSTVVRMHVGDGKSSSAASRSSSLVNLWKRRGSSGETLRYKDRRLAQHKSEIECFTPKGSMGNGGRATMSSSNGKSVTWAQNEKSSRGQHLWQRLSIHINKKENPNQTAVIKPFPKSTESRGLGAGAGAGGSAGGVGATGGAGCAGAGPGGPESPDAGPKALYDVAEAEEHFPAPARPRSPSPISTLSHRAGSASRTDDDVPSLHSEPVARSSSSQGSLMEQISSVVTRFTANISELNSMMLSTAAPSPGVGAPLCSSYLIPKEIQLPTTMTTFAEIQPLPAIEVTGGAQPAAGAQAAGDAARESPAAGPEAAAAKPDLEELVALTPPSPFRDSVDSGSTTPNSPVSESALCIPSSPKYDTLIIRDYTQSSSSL

Turning to `O=C(c1ccc(F)cc1)N1CCC[C@H](c2nc(-c3ccc(F)cc3)no2)C1`, the EC50 in data set [1] worked out at 55 nM; in data set [2], 157 nM.

For the compound `Fc1cccc(/C=N/N=C/c2cccc(F)c2)c1`, the EC50 in [3] was found to be 2600 nM.

Consider `O=C(NC1CCC1)c1ccc(C#Cc2cccc(F)c2)nc1`, for which the fraction unbound in data set [4] was 0.011. Moreover, in data set [5], the EC50 was determined as 39 nM. Besides, the Kp in data set [6] was 0.13.

On to `C[C@@H](NC(=O)c1ccc(C#Cc2ccccn2)cn1)C(C)(C)O`, for which the fold change (FC) in data set [7] came to 1.7. Moreover, the EC50 was 41.3 nM in data set [8] (read-out: EC50) and 93.3 nM in [8] (read-out: pEC50 (converted)). Further, the Efficacy in [9] was 57.5%. Besides, the values for the Activity entry in [10] and in [11] were “Active” and “Not Active”, respectively.
